Reference: ChEMBL document CHEMBL3994572, “Antiviral Triterpenes from the Twigs and Leaves of Lyonia ovalifolia” (J Nat Prod, 2016)

Assays:
Human alphaherpesvirus 1 = test: Antiviral activity against Herpes simplex virus-1 F VR 733 infected in African green monkey Vero cells assessed as inhibition of virus-induced cytopathic effect; assay type: functional; settings: Human alphaherpesvirus 1, Strain F ATCC VR 733, Vero
Outline: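 Vero cells (2.5 × 10^4/well) were seeded for 24 h, then the medium was removed. Cells were infected with HSV-1 at 100 TCID50 for 2 h, then given graded compound concentrations. Incubation continued until control CPE reached 4+. Runs were in triplicate, repeated at least three times. IC50 is the minimal concentration inhibiting 50% of CPE, by Reed and Muench.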

Influenza A virus = test: Antiviral activity against Influenza A virus A/95-359 infected in MDCK cells assessed as inhibition of virus-induced cytopathic effect; assay type: functional, cell-based; settings: A/95-359, MDCK
Outline: (§1)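 MDCK cells (2.5 × 10^4/well) seeded 24 h, PBS-washed, infected with influenza A/95-359 at 100 TCID50 for 2 h, then exposed to graded compound concentrations until control CPE reached 4+. IC50 = minimal concentration inhibiting 50% of CPE (Reed and Muench); triplicate, at least three separate experiments. […] SI = TC50/IC50.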

Coxsackievirus B3 = test: Antiviral activity against Coxsackievirus B3 infected in African green monkey Vero cells assessed as inhibition of virus-induced cytopathic effect; assay type: functional; settings: Enterovirus B
Outline: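 Vero monolayers were infected with Cox B3 at 100 TCID50 and allowed 2 h adsorption at 37 °C. They were then washed with PBS and kept at 37 °C in MEM with 2% FBS, with or without graded concentrations of test compounds. Read-out was CPE.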

[1] = Selectivity index, ratio of TC50 for MDCK cells to IC50 for Influenza A virus (A/95-359) infected in MDCK cells; assay type: toxicity, cell-based; settings: dog, read-out: Selectivity Index; outline: as §1
[2] = Cytotoxicity against MDCK cells assessed as growth inhibition after 48 hrs; assay type: cell-based, Canis lupus familiaris; settings: dog, read-out: TC50
Outline: (§2)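 Vero or MDCK cells (2.5 × 10^4/well) were seeded for 24 h, then exposed to graded compound concentrations. After 48 h at 37 °C and 5% CO2, cytotoxicity was scored by CPE. TC50 was calculated by Reed and Muench analysis.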

[3] = Selectivity index, ratio of TC50 for African green monkey Vero cells to IC50 for Herpes simplex virus-1 F VR 733 infected in African green monkey Vero cells; assay type: toxicity; settings: read-out: Selectivity Index
Outline: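 Vero cells (2.5 × 10^4/well) seeded 24 h, medium removed, infected with HSV-1 at 100 TCID50 for 2 h, then graded compound concentrations added until control CPE reached 4+. IC50 = minimal concentration inhibiting 50% CPE (Reed and Muench); triplicate, at least three separate experiments. […] SI = TC50/IC50.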

[4] = Cytotoxicity against African green monkey Vero cells assessed as growth inhibition after 48 hrs; assay type: cell-based; settings: chlorocebus sabaeus, read-out: TC50; outline: as §2
[5] = Selectivity index, ratio of TC50 for African green monkey Vero cells to IC50 for Coxsackievirus B3 infected in African green monkey Vero cells; assay type: toxicity; settings: read-out: Selectivity Index
Outline: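 Vero monolayers infected with 100 TCID50 Coxsackie B3 virus, 2 h adsorption at 37 °C, PBS-washed, then held in MEM plus 2% FBS at 37 °C with graded compound concentrations. […] SI = TC50/IC50.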

C[C@H](CC[C@H](O[C@@H]1OC[C@H](O)[C@H](O)[C@H]1O)C(C)(C)O)[C@H]1CC[C@@]2(C(=O)O)[C@@H]3CC[C@H]4C(=CC[C@@H](O[C@@H]5O[C@H](CO)[C@@H](O)[C@H](O)[C@H]5O)C4(C)C)C[C@H]3CC[C@]12C
IC50 (Human alphaherpesvirus 1): ≥ 33.3 µM
IC50 (Influenza A virus): > 33.3 µM
IC50 (Coxsackievirus B3): ≥ 33.3 µM

CC(=O)OC[C@H]1O[C@@H](O[C@@H]2CCC3=C(CC[C@@H]4[C@H](CC[C@]5(C)[C@@H]([C@H](C)CC[C@H](O[C@@H]6OC[C@H](O)[C@H](O)[C@H]6O)C(C)(C)O)CC[C@@]45C(=O)O)C3)C2(C)C)[C@H](O)[C@@H](O)[C@@H]1O
IC50 (Human alphaherpesvirus 1): ≥ 33.3 µM
IC50 (Influenza A virus): > 33.3 µM
IC50 (Coxsackievirus B3): ≥ 33.3 µM

C[C@H](CC[C@H](O[C@@H]1OC[C@H](O)[C@H](O)[C@H]1O)C(C)(C)O)[C@H]1CC[C@@]2(C(=O)O)[C@@H]3CCC4=C(CC[C@@H](O[C@@H]5O[C@H](CO)[C@@H](O)[C@H](O)[C@H]5O)C4(C)C)C[C@H]3CC[C@]12C
IC50 (Human alphaherpesvirus 1): ≥ 33.3 µM
IC50 (Influenza A virus): > 33.3 µM
IC50 (Coxsackievirus B3): ≥ 33.3 µM

CC(=O)OC[C@H]1O[C@@H](O[C@@H]2CC[C@]3(C)C4=C(CC[C@H]3C2(C)C)[C@]2(C(=O)O)CC[C@H]([C@H](C)CC[C@H](O[C@@H]3OC[C@H](O)[C@H](O)[C@H]3O)C(C)(C)O)[C@@]2(C)CC4)[C@H](O)[C@@H](O)[C@@H]1O
IC50 (Human alphaherpesvirus 1): 14.3 µM
IC50 (Influenza A virus): 33.3 µM
selectivity ratio [1]: 1.7
CC50 at 48 h [2]: 57.7 µM
IC50 (Coxsackievirus B3): ≥ 33.3 µM
selectivity ratio [3]: > 7
CC50 at 48 h [4]: > 100 µM

C[C@H](CC[C@H](O[C@@H]1O[C@H](CO)[C@@H](O)[C@H](O)[C@H]1O)C(C)(C)O)[C@H]1CC[C@@]2(C(=O)O)[C@@H]3CC[C@@H]4C(=CC[C@@H](O[C@@H]5O[C@H](CO)[C@@H](O)[C@H](O)[C@H]5O)C4(C)C)C[C@H]3CC[C@]12C
IC50 (Human alphaherpesvirus 1): ≥ 33.3 µM
IC50 (Influenza A virus): 33.3 µM
selectivity ratio [1]: > 3
CC50 at 48 h [2]: > 100 µM
IC50 (Coxsackievirus B3): ≥ 33.3 µM

Cc1cc(CCCOc2c(C)cc(-c3noc(C(F)(F)F)n3)cc2C)on1 [PLECONARIL]
IC50 (Coxsackievirus B3): 0.001 µM
CC50 at 48 h [4]: 15.4 µM
selectivity ratio [5]: 15400

C[C@H](CC[C@H](O[C@@H]1O[C@H](CO)[C@@H](O)[C@H](O)[C@H]1O)C(C)(C)O)[C@H]1CC[C@@]2(C(=O)O)C3=C(CC[C@]12C)[C@@]1(C)CC[C@@H](O)C(C)(C)[C@@H]1CC3
IC50 (Human alphaherpesvirus 1): 23.1 µM
IC50 (Influenza A virus): > 33.3 µM
IC50 (Coxsackievirus B3): ≥ 33.3 µM
selectivity ratio [3]: 2.5
CC50 at 48 h [4]: 57.7 µM

C[C@H](CC[C@H](O[C@H]1O[C@@H](CO)[C@H](O)[C@@H](O)[C@@H]1O)C(C)(C)O)[C@H]1CC[C@@]2(C(=O)O)C3=C(CC[C@]12C)[C@@]1(C)CC[C@@H](O[C@@H]2O[C@H](CO)[C@@H](O)[C@H](O)[C@H]2O)C(C)(C)[C@@H]1CC3
IC50 (Human alphaherpesvirus 1): ≥ 33.3 µM
IC50 (Influenza A virus): > 33.3 µM
IC50 (Coxsackievirus B3): ≥ 33.3 µM

C[C@H]1[C@H](C)CC[C@@]23CC[C@@]4(C)[C@@]5(C)[C@H](C[C@@H](O)[C@]4(OC2=O)[C@H]13)[C@@]1(C)C[C@@H](O)[C@@H](O)[C@](C)(CO)[C@@H]1C[C@@H]5O
IC50 (Human alphaherpesvirus 1): ≥ 33.3 µM
IC50 (Influenza A virus): > 33.3 µM
IC50 (Coxsackievirus B3): ≥ 33.3 µM

C[C@H]1[C@H](C)CC[C@@]23CC[C@]4(C)[C@](OC2=O)([C@H](O)C[C@@H]2[C@@]5(C)C[C@@H](O)[C@@H](O)C(CO)(CO)[C@@H]5CC[C@]24C)[C@H]13
IC50 (Human alphaherpesvirus 1): ≥ 33.3 µM
IC50 (Influenza A virus): > 33.3 µM
IC50 (Coxsackievirus B3): ≥ 33.3 µM

C[C@H](CC[C@H](O)C(C)(C)O)[C@H]1CC[C@@]2(C(=O)O)[C@@H]3CCC4=C(CC[C@@H](O[C@@H]5O[C@H](CO)[C@@H](O)[C@H](O)[C@H]5O)C4(C)C)C[C@H]3CC[C@]12C
IC50 (Human alphaherpesvirus 1): ≥ 33.3 µM
IC50 (Influenza A virus): 33.3 µM
selectivity ratio [1]: 3
CC50 at 48 h [2]: 100 µM
IC50 (Coxsackievirus B3): ≥ 33.3 µM

CCOC(=O)C1=C[C@@H](OC(CC)CC)[C@H](NC(C)=O)[C@@H](N)C1 [OSELTAMIVIR]
IC50 (Influenza A virus): 1.7 µM
selectivity ratio [1]: 741

CC(=O)OC[C@H]1O[C@@H](O[C@@H]2CC=C3C[C@H]4CC[C@]5(C)[C@@H]([C@H](C)CC[C@H](O[C@@H]6OC[C@H](O)[C@H](O)[C@H]6O)C(C)(C)O)CC[C@@]5(C(=O)O)[C@@H]4CC[C@H]3C2(C)C)[C@H](O)[C@@H](O)[C@@H]1O
IC50 (Human alphaherpesvirus 1): 19.3 µM
IC50 (Influenza A virus): > 33.3 µM
IC50 (Coxsackievirus B3): ≥ 33.3 µM
selectivity ratio [3]: > 5.2
CC50 at 48 h [4]: > 100 µM

CC(=O)OC[C@H]1O[C@@H](O[C@@H]2CCC3=C(CC[C@@H]4[C@H](CC[C@]5(C)[C@@H]([C@H](C)CC[C@H](O)C(C)(C)O)CC[C@@]45C(=O)O)C3)C2(C)C)[C@H](O)[C@@H](O)[C@@H]1O
IC50 (Human alphaherpesvirus 1): ≥ 33.3 µM
IC50 (Influenza A virus): > 11.1 µM
CC50 at 48 h [2]: 48.1 µM
IC50 (Coxsackievirus B3): ≥ 33.3 µM

C[C@H](CC[C@H](O)C(C)(C)O)[C@H]1CC[C@@]2(C(=O)O)[C@@H]3CC[C@@H]4C(=CC[C@@H](O)C4(C)C)C[C@H]3CC[C@]12C
IC50 (Human alphaherpesvirus 1): ≥ 33.3 µM
IC50 (Influenza A virus): 25.9 µM
selectivity ratio [1]: > 3.9
CC50 at 48 h [2]: > 100 µM
IC50 (Coxsackievirus B3): ≥ 33.3 µM

C[C@H](CC[C@H](O[C@@H]1OC[C@H](O)[C@H](O)[C@H]1O)C(C)(C)O)[C@H]1CC[C@@]2(C(=O)O)[C@@H]3CC[C@H]4C(=CC[C@@H](O[C@@H]5OC[C@H](O)[C@H](O)[C@H]5O)C4(C)C)C[C@H]3CC[C@]12C
IC50 (Human alphaherpesvirus 1): ≥ 33.3 µM
IC50 (Influenza A virus): > 33.3 µM
IC50 (Coxsackievirus B3): ≥ 33.3 µM

CC(=O)OC[C@H]1O[C@@H](O[C@@H]2CC=C3C[C@H]4CC[C@]5(C)[C@@H]([C@H](C)CC[C@H](O)C(C)(C)O)CC[C@@]5(C(=O)O)[C@@H]4CC[C@@H]3C2(C)C)[C@H](O)[C@@H](O)[C@@H]1O
IC50 (Human alphaherpesvirus 1): ≥ 33.3 µM
IC50 (Influenza A virus): > 33.3 µM
IC50 (Coxsackievirus B3): ≥ 33.3 µM

C[C@H](CC[C@H](O[C@@H]1OC[C@H](O)[C@H](O)[C@H]1O)C(C)(C)O)[C@H]1CC[C@@]2(C(=O)O)C3=C(CC[C@]12C)[C@@]1(C)CC[C@@H](O[C@@H]2OC[C@H](O)[C@H](O)[C@H]2O)C(C)(C)[C@@H]1CC3
IC50 (Human alphaherpesvirus 1): ≥ 33.3 µM
IC50 (Influenza A virus): > 33.3 µM
IC50 (Coxsackievirus B3): ≥ 33.3 µM

C[C@H](CC[C@H](O)C(C)(C)O)[C@H]1CC[C@@]2(C(=O)O)C3=C(CC[C@]12C)[C@@]1(C)CC[C@@H](O[C@@H]2O[C@H](CO)[C@@H](O)[C@H](O)[C@H]2O)C(C)(C)[C@@H]1CC3
IC50 (Human alphaherpesvirus 1): ≥ 33.3 µM
IC50 (Influenza A virus): > 33.3 µM
IC50 (Coxsackievirus B3): ≥ 33.3 µM

Nc1nc2c(ncn2COCCO)c(=O)[nH]1 [ACYCLOVIR]
IC50 (Human alphaherpesvirus 1): 0.41 µM
selectivity ratio [3]: > 244
CC50 at 48 h [4]: > 100 µM

C[C@H](CC[C@H](O[C@@H]1OC[C@H](O)[C@H](O)[C@H]1O)C(C)(C)O)[C@H]1CC[C@@]2(C(=O)O)[C@@H]3CCC4=C(CC[C@@H](O[C@H]5OC[C@@H](O)[C@@H](O)[C@@H]5O)C4(C)C)C[C@H]3CC[C@]12C
IC50 (Human alphaherpesvirus 1): ≥ 33.3 µM
IC50 (Influenza A virus): > 33.3 µM
IC50 (Coxsackievirus B3): ≥ 33.3 µM

C[C@H](CC[C@H](O[C@@H]1OC[C@H](O)[C@H](O)[C@H]1O)C(C)(C)O)[C@H]1CC[C@@]2(C(=O)O)C3=C(CC[C@]12C)[C@@]1(C)CC[C@@H](O[C@@H]2O[C@H](CO)[C@@H](O)[C@H](O)[C@H]2O)C(C)(C)[C@@H]1CC3
IC50 (Human alphaherpesvirus 1): ≥ 33.3 µM
IC50 (Influenza A virus): > 33.3 µM
IC50 (Coxsackievirus B3): ≥ 33.3 µM
